From PMC7518337 (Chemistry of materials : a publication of the American …, 2018)

Experiments:
[1] = test system: xenografted HCT116 p53^+/+ tumors; assay: In vivo antitumor activity in colon cancer xenograft model; parameters: species or system BALB/c nude mice; conditions: for amounts of apoptotic cells in xenograft tumors (TUNEL assay): compared to the control, Figure 6E
How it was run: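 Nude mice carried subcutaneous HCT116 p53+/+ xenografts in the right flank. They were randomised into groups of n = 6 and dosed every other day on days 1, 3, 5, 7, 9, 11 and 13. Test compounds and Nutlin-3 were given at 3 mg/kg, doxorubicin at 1.5 mg/kg, and PBS served as control. Tumors were excised on day 13 for H&E and TUNEL staining (×200). Mean ± s.e., n = 5.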

[2] = In vivo safety evaluation during and after anticancer treatment; parameters: species or system mice
How it was run: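 Xenograft-bearing nude mice were treated with test compound or doxorubicin control over a 13-day regimen. During and after treatment, blood counts (WBC, RBC, thrombocytes), liver weight, serum ALT and AST, and CRE and BUN were determined. A hospital clinical laboratory ran these by standard procedures. Liver and kidney sections were H&E stained. Mean ± s.e., t-test.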

[3] = test system: p53 and p21 expression; assay: Western blot analysis of p53 and p21; assay type: cell-based; conditions: PSP-^DPMI 200 nM, Nutlin3 5 μM, 24 h, p53 in HCT116 p53^+/+, MCF7, A375, p21 in HCT116 p53^+/+, vs PSP, PBS control
[4] = test system: HCT116 p53^+/+ cells; assay: Cell cycle distribution; assay type: cell-based; conditions: 200 nM PSP-^DPMI, 5 μM Nutlin3, 24 h
[5] = clinical trial in liposarcoma; cited from earlier work

SMILES | amounts of apoptotic cells in xenograft tumors (TUNEL assay) [1] | tumor pathomorphology (H&E) ([1]; tumors isolated on day 13, Figure 6C) | blood cell counts (WBCs, thrombocyte, RBCs) ([2]; Figure 8B–D) | kidney function and histology (CRE, BUN, H&E) ([2]; Figure 8I–K) | spleen health ([2]; Figure S15) | body weight ([2]; after a 13-day administration, Figure S14) | liver weight ([2]; compared to healthy mice, Figure 8E) | levels of liver enzymes ALT and AST ([2]; serum, compared to control or healthy mice, Figure 8F,G) | expression of p53 or p21 [3] | cell cycle effect [4] | adverse events in patients [5]
COc1cccc2c1C(=O)c1c(O)c3c(c(O)c1C2=O)C[C@@](O)(C(=O)CO)C[C@@H]3O[C@H]1C[C@H](N)[C@H](O)[C@H](C)O1 [DOX, doxorubicin] | significantly increased | misshapen tumors and cells | a certain level of leukopenia and thrombopenia | symptoms of glomerular lesions | serious spleen failure | significant decrease of body weight | decreased liver weight | aberrant levels | – | – | –
COc1ccc(C2=N[C@@H](c3ccc(Cl)cc3)[C@@H](c3ccc(Cl)cc3)N2C(=O)N2CCNC(=O)C2)c(OC(C)C)c1 [Nutlin3] | significantly increased | – | – | – | – | – | – | – | significantly increased the expression of p53 or p21 | arrest in G0/G1 phase | –
CCOc1cc(C(C)(C)C)ccc1C1=N[C@@](C)(c2ccc(Cl)cc2)[C@@](C)(c2ccc(Cl)cc2)N1C(=O)N1CCN(CCCS(C)(=O)=O)CC1 [RG7112] | – | – | – | – | – | – | – | – | – | – | thrombocytopenia and neutropenia have been seen in many patients
